{"source": "ChEMBL document CHEMBL2390929", "about": "“New nitric oxide donating 1,2,4-triazole/oxime hybrids: synthesis, investigation of anti-inflammatory, ulceroginic liability and antiproliferative activities” (Bioorg Med Chem, 2013)", "key": {"Rattus norvegicus [1]": {"test_system": "Rattus norvegicus", "assay": "Antiinflammatory activity in albino rat assessed as inhibition of carrageenan-induced paw edema at 0.28 mmol/kg, po after 1 hr relative to control", "type": "functional", "in_short": "(§1)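 Adult male albino rats (120–140 g), four per group, fasted 24 h with water allowed. Test agent suspended in 0.5% w/v aqueous CMC and given orally at 0.28 mmol/kg; controls received CMC alone. After 30 min, 0.1 mL fresh 1% carrageenan in saline was injected subplantar into the right hind paw and saline into the left. Paw thickness was measured by Vernier caliper; % inhibition = [(VR−VL)control − (VR−VL)treated]/(VR−VL)control ×100. Mean ± SEM, one-way ANOVA.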"}, "K562": {"test_system": "K562", "assay": "Cytotoxicity against human K562 cells assessed as cell growth at 10^-5 M after 48 hrs by SRB assay", "type": "functional", "settings": "K562, 48 h, read-out: Activity", "in_short": "(§2)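 NCI 60-cell-line primary one-dose screen across nine tumour subpanels. Compound added at a single concentration of 10^-5 M and cultures incubated 48 h. Endpoint was sulforhodamine B protein staining read spectrophotometrically, with growth expressed as percent of untreated control cells.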"}, "NCI-H522": {"test_system": "NCI-H522", "assay": "Cytotoxicity against human NCI-H522 cells assessed as cell growth at 10^-5 M after 48 hrs by SRB assay", "type": "functional", "settings": "NCI-H522, 48 h, read-out: Activity", "in_short": "as §2"}, "NCI-H226": {"test_system": "NCI-H226", "assay": "Cytotoxicity against human NCI-H226 cells assessed as cell growth at 10^-5 M after 48 hrs by SRB assay", "type": "functional", "settings": "NCI-H226, 48 h, read-out: Activity", "in_short": "as §2"}, "NCI-H322M": {"test_system": "NCI-H322M", "assay": "Cytotoxicity against human NCI-H322M cells assessed as cell growth at 10^-5 M after 48 hrs by SRB assay", "type": "functional", "settings": "read-out: Activity", "in_short": "as §2"}, "MDA-MB-435": {"test_system": "MDA-MB-435", "assay": "Cytotoxicity against human MDA-MB-435 cells assessed as cell growth at 10^-5 M after 48 hrs by SRB assay", "type": "functional", "settings": "MDA-MB-435, 48 h, read-out: Activity", "in_short": "as §2"}, "PC-3": {"test_system": "PC-3", "assay": "Cytotoxicity against human PC3 cells assessed as cell growth at 10^-5 M after 48 hrs by SRB assay", "type": "functional", "settings": "PC-3, 48 h, read-out: Activity", "in_short": "as §2"}, "Hs-578T": {"test_system": "Hs-578T", "assay": "Cytotoxicity against human Hs578T cells assessed as cell growth at 10^-5 M after 48 hrs by SRB assay", "type": "functional", "settings": "read-out: Activity", "in_short": "as §2"}, "Rattus norvegicus [2]": {"test_system": "Rattus norvegicus", "assay": "Gastrointestinal toxicity in albino rat assessed as histopathological analysis at 0.28 mmol/kg, po using haematoxylin and eosin staining by light microscopic analysis", "type": "organism-based", "settings": "in vivo", "in_short": "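Adult male albino rats (120–140 g, Minia University), groups of four, fasted 24 h with water allowed. Oral dose 0.28 mmol/kg suspended in 0.5% aqueous CMC; vehicle-only controls. Gastric sections dewaxed, stained with haematoxylin 5–7 min, differentiated in 1% HCl/70% alcohol, counterstained with 1% eosin 10 min. Cleared in xylene, mounted, examined by light microscopy at ×400.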"}, "SNB-75": {"test_system": "SNB-75", "assay": "Cytotoxicity against human SNB75 cells assessed as cell growth at 10^-5 M after 48 hrs by SRB assay", "type": "functional", "settings": "SNB-75, 48 h, read-out: Activity", "in_short": "(§3)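 NCI-60 one-dose screen across nine tumour subpanels. Each agent added once at 10^-5 M, cultures incubated 48 h. Endpoint is sulforhodamine B protein staining read spectrophotometrically. Output is percent growth of treated cells relative to untreated controls.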"}, "TK-10": {"test_system": "TK-10", "assay": "Cytotoxicity against human TK10 cells assessed as cell growth at 10^-5 M after 48 hrs by SRB assay", "type": "functional", "settings": "TK-10, 48 h, read-out: Activity", "in_short": "as §3"}, "Rattus norvegicus [3]": {"test_system": "Rattus norvegicus", "assay": "Antiinflammatory activity in albino rat assessed as inhibition of carrageenan-induced paw edema at 0.28 mmol/kg, po after 2 hrs relative to control", "type": "functional", "in_short": "as §1"}}}
{"smiles": "CCn1c(SC/C(=N/O)c2ccccc2)nnc1-c1ccc(OC)c(OC)c1", "values": [{"measurement": "inhibition in vivo at 280 µmol/kg", "setting": "Rattus norvegicus [1]", "value": 61, "unit": "%"}, {"measurement": "growth at 10 µM", "setting": "K562", "value": 93.4, "unit": "%"}, {"measurement": "growth at 10 µM", "setting": "NCI-H522", "value": 89.4, "unit": "%"}, {"measurement": "growth at 10 µM", "setting": "NCI-H226", "value": 97.6, "unit": "%"}, {"measurement": "growth at 10 µM", "setting": "NCI-H322M", "value": 99.4, "unit": "%"}, {"measurement": "growth at 10 µM", "setting": "MDA-MB-435", "value": 116, "unit": "%"}, {"measurement": "growth at 10 µM", "setting": "PC-3", "value": 101, "unit": "%"}, {"measurement": "growth at 10 µM", "setting": "Hs-578T", "value": 92.6, "unit": "%"}, {"measurement": "Activity", "setting": "Rattus norvegicus [2]", "value": "Non-toxic"}, {"measurement": "growth at 10 µM", "setting": "SNB-75", "value": 90.3, "unit": "%"}, {"measurement": "growth at 10 µM", "setting": "TK-10", "value": 106, "unit": "%"}, {"measurement": "inhibition in vivo at 280 µmol/kg", "setting": "Rattus norvegicus [3]", "value": 67, "unit": "%"}]}
{"smiles": "O/N=C(/CSc1nnc(-c2ccccc2)n1-c1ccccc1)c1ccccc1", "values": [{"measurement": "inhibition in vivo at 280 µmol/kg", "setting": "Rattus norvegicus [1]", "value": 60, "unit": "%"}, {"measurement": "growth at 10 µM", "setting": "K562", "value": 74.6, "unit": "%"}, {"measurement": "growth at 10 µM", "setting": "NCI-H522", "value": 98.5, "unit": "%"}, {"measurement": "growth at 10 µM", "setting": "NCI-H226", "value": 95.6, "unit": "%"}, {"measurement": "growth at 10 µM", "setting": "MDA-MB-435", "value": 97.5, "unit": "%"}, {"measurement": "growth at 10 µM", "setting": "PC-3", "value": 82.8, "unit": "%"}, {"measurement": "growth at 10 µM", "setting": "Hs-578T", "value": 82.9, "unit": "%"}, {"measurement": "growth at 10 µM", "setting": "SNB-75", "value": 115, "unit": "%"}, {"measurement": "inhibition in vivo at 280 µmol/kg", "setting": "Rattus norvegicus [3]", "value": 63, "unit": "%"}]}
{"smiles": "COc1ccc(-c2nnc(SC/C(=N/O)c3ccccc3)n2-c2ccccc2)cc1", "values": [{"measurement": "inhibition in vivo at 280 µmol/kg", "setting": "Rattus norvegicus [1]", "value": 58, "unit": "%"}, {"measurement": "growth at 10 µM", "setting": "K562", "value": 82.1, "unit": "%"}, {"measurement": "growth at 10 µM", "setting": "NCI-H522", "value": 81.6, "unit": "%"}, {"measurement": "growth at 10 µM", "setting": "NCI-H226", "value": 103, "unit": "%"}, {"measurement": "growth at 10 µM", "setting": "NCI-H322M", "value": 102, "unit": "%"}, {"measurement": "growth at 10 µM", "setting": "MDA-MB-435", "value": 102, "unit": "%"}, {"measurement": "growth at 10 µM", "setting": "PC-3", "value": 86.4, "unit": "%"}, {"measurement": "growth at 10 µM", "setting": "Hs-578T", "value": 107, "unit": "%"}, {"measurement": "growth at 10 µM", "setting": "SNB-75", "value": 103, "unit": "%"}, {"measurement": "growth at 10 µM", "setting": "TK-10", "value": 113, "unit": "%"}, {"measurement": "inhibition in vivo at 280 µmol/kg", "setting": "Rattus norvegicus [3]", "value": 63, "unit": "%"}]}
{"smiles": "COc1ccc(-c2nnc(SC/C(=N/O)c3ccccc3)n2-c2ccccc2)cc1OC", "values": [{"measurement": "inhibition in vivo at 280 µmol/kg", "setting": "Rattus norvegicus [1]", "value": 55, "unit": "%"}, {"measurement": "growth at 10 µM", "setting": "K562", "value": 88.7, "unit": "%"}, {"measurement": "growth at 10 µM", "setting": "NCI-H522", "value": 88.8, "unit": "%"}, {"measurement": "growth at 10 µM", "setting": "NCI-H226", "value": 94.9, "unit": "%"}, {"measurement": "growth at 10 µM", "setting": "NCI-H322M", "value": 103, "unit": "%"}, {"measurement": "growth at 10 µM", "setting": "MDA-MB-435", "value": 109, "unit": "%"}, {"measurement": "growth at 10 µM", "setting": "PC-3", "value": 91.6, "unit": "%"}, {"measurement": "growth at 10 µM", "setting": "Hs-578T", "value": 105, "unit": "%"}, {"measurement": "growth at 10 µM", "setting": "SNB-75", "value": 91.4, "unit": "%"}, {"measurement": "growth at 10 µM", "setting": "TK-10", "value": 123, "unit": "%"}, {"measurement": "inhibition in vivo at 280 µmol/kg", "setting": "Rattus norvegicus [3]", "value": 61, "unit": "%"}]}
{"smiles": "COc1cc(-c2nnc(SC/C(=N/O)c3ccccc3)n2-c2ccccc2)cc(OC)c1OC", "values": [{"measurement": "inhibition in vivo at 280 µmol/kg", "setting": "Rattus norvegicus [1]", "value": 61, "unit": "%"}, {"measurement": "growth at 10 µM", "setting": "K562", "value": 85.2, "unit": "%"}, {"measurement": "growth at 10 µM", "setting": "NCI-H522", "value": 82.1, "unit": "%"}, {"measurement": "growth at 10 µM", "setting": "NCI-H226", "value": 94.1, "unit": "%"}, {"measurement": "growth at 10 µM", "setting": "NCI-H322M", "value": 104, "unit": "%"}, {"measurement": "growth at 10 µM", "setting": "MDA-MB-435", "value": 104, "unit": "%"}, {"measurement": "growth at 10 µM", "setting": "PC-3", "value": 92.1, "unit": "%"}, {"measurement": "growth at 10 µM", "setting": "Hs-578T", "value": 103, "unit": "%"}, {"measurement": "growth at 10 µM", "setting": "SNB-75", "value": 84.5, "unit": "%"}, {"measurement": "growth at 10 µM", "setting": "TK-10", "value": 116, "unit": "%"}, {"measurement": "inhibition in vivo at 280 µmol/kg", "setting": "Rattus norvegicus [3]", "value": 61, "unit": "%"}]}
{"smiles": "C=CCn1c(SC/C(=N\\O)c2ccccc2)nnc1-c1ccc(OC)c(OC)c1", "values": [{"measurement": "inhibition in vivo at 280 µmol/kg", "setting": "Rattus norvegicus [1]", "value": 53, "unit": "%"}, {"measurement": "growth at 10 µM", "setting": "K562", "value": 90.8, "unit": "%"}, {"measurement": "growth at 10 µM", "setting": "NCI-H522", "value": 89, "unit": "%"}, {"measurement": "growth at 10 µM", "setting": "NCI-H226", "value": 103, "unit": "%"}, {"measurement": "growth at 10 µM", "setting": "NCI-H322M", "value": 96.6, "unit": "%"}, {"measurement": "growth at 10 µM", "setting": "MDA-MB-435", "value": 105, "unit": "%"}, {"measurement": "growth at 10 µM", "setting": "PC-3", "value": 96.5, "unit": "%"}, {"measurement": "growth at 10 µM", "setting": "Hs-578T", "value": 97.3, "unit": "%"}, {"measurement": "growth at 10 µM", "setting": "SNB-75", "value": 86.9, "unit": "%"}, {"measurement": "growth at 10 µM", "setting": "TK-10", "value": 112, "unit": "%"}, {"measurement": "inhibition in vivo at 280 µmol/kg", "setting": "Rattus norvegicus [3]", "value": 57, "unit": "%"}]}
{"smiles": "CCn1c(SC/C(=N/O)c2ccccc2)nnc1-c1ccccc1", "values": [{"measurement": "inhibition in vivo at 280 µmol/kg", "setting": "Rattus norvegicus [1]", "value": 65, "unit": "%"}, {"measurement": "growth at 10 µM", "setting": "K562", "value": 86, "unit": "%"}, {"measurement": "growth at 10 µM", "setting": "NCI-H522", "value": 112, "unit": "%"}, {"measurement": "growth at 10 µM", "setting": "NCI-H226", "value": 108, "unit": "%"}, {"measurement": "growth at 10 µM", "setting": "MDA-MB-435", "value": 105, "unit": "%"}, {"measurement": "growth at 10 µM", "setting": "PC-3", "value": 81.2, "unit": "%"}, {"measurement": "growth at 10 µM", "setting": "Hs-578T", "value": 101, "unit": "%"}, {"measurement": "growth at 10 µM", "setting": "SNB-75", "value": 87.8, "unit": "%"}, {"measurement": "inhibition in vivo at 280 µmol/kg", "setting": "Rattus norvegicus [3]", "value": 69, "unit": "%"}]}
